Source: ChEMBL document CHEMBL1155280, “New arylthioindoles and related bioisosteres at the sulfur bridging group. 4. Synthesis, tubulin polymerization, cell growth inhibition, and molecular modeling studies” (J Med Chem, 2009)

Key:
[1] = Inhibition of tubulin polymerization after 20 mins by spectrophotometry
Procedure, shortened: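 Tubulin 10 μM in 0.8 M monosodium glutamate, pH 6.6, preincubated 15 min at 30 °C with varying drug, chilled on ice. GTP added to 0.4 mM, turbidity at 350 nm followed 20 min at 30 °C. Extent of assembly measured; IC50 ± SD.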

[2] = species on record: Bos taurus; experiment: Inhibition of [3H]colchicine binding to bovine tubulin at 5 uM after 10 mins by DEAE-cellulose filter method
[3] = system: MCF7; experiment: Growth inhibition of human MCF7 cells after 48 hrs by sulforhodamine B assay; format: functional, cell-based; conditions: MCF7, 48 h
[4] = Growth inhibition of HSMC; format: cell-based; conditions: Homo sapiens
Procedure, shortened: (§1)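 Human aortic smooth muscle, PtK2 kidney epithelial, rat A10 aortic smooth muscle and HUVEC lines grown as the supplier recommends, under 5% CO2.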

[5] = Growth inhibition of Potorous tridactylus PtK2 cells; format: cell-based; procedure, shortened: as §1
[6] = system: HUVEC; experiment: Growth inhibition of HUVEC; format: cell-based; conditions: Homo sapiens; procedure, shortened: as §1
[7] = system: Saccharomyces cerevisiae; experiment: Toxicity in Saccharomyces cerevisiae assessed as growth inhibition at first dilution at 20 uM after 3 days; format: organism-based; conditions: in vivo, 72 h
Procedure, shortened: (§2)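 S. cerevisiae BY4741 grown at 28 °C in minimal SD medium with 2% glucose. Exponential culture (5 × 10^6 cells/mL) exposed 18 h at 28 °C to compound at 20 μM, washed, resuspended in SD, serially diluted 10-fold, incubated overnight. Spotted onto YPD plates; growth scored by dilution reached after 3 days at 28 °C.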

[8] = system: Saccharomyces cerevisiae; experiment: Toxicity in Saccharomyces cerevisiae assessed as growth inhibition at second dilution at 20 uM after 3 days; format: organism-based; conditions: in vivo, 72 h; procedure, shortened: as §2

IC50 [1] | inhibition [2] | IC50 [3] | SMILES | other results
> 40 µM | – | – | COC(=O)c1[nH]c2ccc(OC)cc2c1S(=O)c1cc(OC)c(OC)c(OC)c1 (stereo unspecified) | –
2.6 µM | 49% | 0.09 µM | CCOC(=O)c1[nH]c2ccc(OC)cc2c1C(=O)c1cc(OC)c(OC)c(OC)c1 | –
1.4 µM | 49% | 0.11 µM | CCOC(=O)c1[nH]c2ccc(Cl)cc2c1C(=O)c1cc(OC)c(OC)c(OC)c1 | –
> 40 µM | – | – | COC(=O)c1[nH]c2ccc(OC)cc2c1S(=O)(=O)c1cc(OC)c(OC)c(OC)c1 | –
4.2 µM | 33% | 0.19 µM | COC(=O)c1[nH]c2ccccc2c1Cc1cc(OC)c(OC)c(OC)c1 | –
> 40 µM | – | – | CCOC(=O)c1[nH]c2ccc(Cl)cc2c1C(=O)C(=O)c1cc(OC)c(OC)c(OC)c1 | –
2.5 µM | 44% | 0.053 µM | COc1cc(C(=O)c2c[nH]c3ccc(Cl)cc23)cc(OC)c1OC | –
4.1 µM | 61% | 0.022 µM | COc1ccc2[nH]cc(Sc3cc(OC)c(OC)c(OC)c3)c2c1 | –
> 40 µM | – | – | CCOC(=O)c1[nH]c2ccc(Cl)cc2c1C(=O)Cc1cc(OC)c(OC)c(OC)c1 | –
2.5 µM | 39% | 0.23 µM | CCOC(=O)c1[nH]c2ccc(Cl)cc2c1Cc1cc(OC)c(OC)c(OC)c1 | –

Continued, molecule first:

SMILES | IC50 [1] | inhibition [2] | IC50 [3] | other results
CCOC(=O)c1c(CC)c(CC)c(C)n1Cc1cc(OC)c(OC)c(OC)c1 | > 40 µM | – | – | –
COc1cc(Cn2c(C)c(C)c(C)c2C(=O)OCCOCCO)cc(OC)c1OC | > 40 µM | – | – | –
CCOC(=O)c1c(C)c(C)c(C)n1Cc1cc(OC)c(OC)c(OC)c1 | > 40 µM | – | – | –
COC(=O)c1[nH]c2ccccc2c1Sc1cc(OC)c(OC)c(OC)c1 | 2.9 µM | 74% | – | –
CCOC(=O)c1cccn1C(=O)c1cc(OC)c(OC)c(OC)c1 | 32 µM | – | > 2.5 µM | –
CCOC(=O)c1cn(Cc2cc(OC)c(OC)c(OC)c2)cn1 | > 40 µM | – | – | –
CC(=O)O[C@H]1C(=O)[C@@]2(C)[C@H]([C@H](OC(=O)c3ccccc3)[C@]3(O)C[C@H](OC(=O)[C@H](O)[C@@H](NC(=O)c4ccccc4)c4ccccc4)C(C)=C1C3(C)C)[C@]1(OC(C)=O)CO[C@@H]1C[C@@H]2O [PACLITAXEL] | – | – | – | IC50 [4]: 0.006 µM; IC50 [5]: 0.021 µM; IC50 [6]: 0.007 µM
COc1cc(C(=O)c2c[nH]c3ccccc23)cc(OC)c1OC | 3.5 µM | 26% | 0.15 µM | –
CCOC(=O)c1cccn1Cc1cc(OC)c(OC)c(OC)c1 | > 40 µM | – | – | –
COc1cc(Cn2cccc2C(=O)O)cc(OC)c1OC | > 40 µM | – | > 2.5 µM | Activity [7]: Toxic; Activity [8]: Non-toxic
